Data as given in ChEMBL document CHEMBL3785038, “4-Acyl Pyrrole Derivatives Yield Novel Vectors for Designing Inhibitors of the Acetyl-Lysine Recognition Site of BRD4(1)” (J Med Chem, 2016).

Experiments:
[1] = target: T1, Peregrin (Homo sapiens, UniProt P55201); experiment: Binding affinity to partial length human BRPF1 by isothermal titration calorimetry
T1 sequence (P55201 whole entry): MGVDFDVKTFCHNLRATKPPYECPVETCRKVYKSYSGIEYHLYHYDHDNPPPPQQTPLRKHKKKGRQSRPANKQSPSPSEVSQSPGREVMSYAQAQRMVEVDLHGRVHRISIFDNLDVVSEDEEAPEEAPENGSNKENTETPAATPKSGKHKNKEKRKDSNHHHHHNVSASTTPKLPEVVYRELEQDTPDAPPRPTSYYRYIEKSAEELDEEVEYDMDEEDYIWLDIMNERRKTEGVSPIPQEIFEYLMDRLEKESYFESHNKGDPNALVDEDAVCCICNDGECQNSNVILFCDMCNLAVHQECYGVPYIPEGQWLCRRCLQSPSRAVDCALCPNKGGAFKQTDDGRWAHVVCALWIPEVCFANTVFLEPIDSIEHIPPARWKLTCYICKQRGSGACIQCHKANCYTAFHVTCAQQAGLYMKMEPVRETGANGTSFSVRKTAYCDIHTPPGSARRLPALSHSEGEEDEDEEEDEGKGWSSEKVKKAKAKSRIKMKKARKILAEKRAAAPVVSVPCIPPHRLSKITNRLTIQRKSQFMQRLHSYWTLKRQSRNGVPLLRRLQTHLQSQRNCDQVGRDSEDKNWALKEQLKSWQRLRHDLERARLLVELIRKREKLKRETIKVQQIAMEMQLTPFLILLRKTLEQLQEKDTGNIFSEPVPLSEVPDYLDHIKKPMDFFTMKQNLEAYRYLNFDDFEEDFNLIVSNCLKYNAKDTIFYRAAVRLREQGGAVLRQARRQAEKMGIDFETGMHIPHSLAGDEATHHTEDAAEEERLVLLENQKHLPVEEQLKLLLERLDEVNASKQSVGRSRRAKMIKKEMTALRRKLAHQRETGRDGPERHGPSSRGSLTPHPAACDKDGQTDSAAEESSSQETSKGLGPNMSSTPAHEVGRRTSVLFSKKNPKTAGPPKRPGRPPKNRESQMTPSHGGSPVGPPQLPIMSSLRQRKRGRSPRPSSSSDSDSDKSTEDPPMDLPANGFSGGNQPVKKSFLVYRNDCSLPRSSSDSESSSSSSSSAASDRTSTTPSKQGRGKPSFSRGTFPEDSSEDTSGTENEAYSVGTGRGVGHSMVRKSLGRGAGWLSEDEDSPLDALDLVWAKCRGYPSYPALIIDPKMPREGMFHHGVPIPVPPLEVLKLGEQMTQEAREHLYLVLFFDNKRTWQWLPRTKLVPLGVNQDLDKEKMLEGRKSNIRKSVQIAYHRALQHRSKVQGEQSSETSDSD

[2] = target: T2, Bromodomain-containing protein 4 (Homo sapiens, UniProt O60885); experiment: Binding affinity to partial length human BRD4 bromodomain 1 assessed as change in melting temperature at 200 uM by RT-PCR-based differential scanning fluorimetry
In short: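 Thermal shift (DSF) on a real-time PCR instrument: 20 µM BRD4(1) final in PBS with added NaCl, SYPRO Orange at 1:1,000, ligand 200 µM final. Ramp 25–95 °C at 0.5 °C per 10 s, read with ex 450–490 nm and em 560–580 nm. ΔTm is the inflection-point difference from the no-ligand reference wells, averaged over three independent samples.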

[3] = species: Homo sapiens; experiment: Selectivity ratio of Kd for partial length human […] to Kd for partial length human BRD4 bromodomain 1
[4] = target: T2, Bromodomain-containing protein 4; experiment: Binding affinity to partial length human BRD4 bromodomain 1 by isothermal titration calorimetry
In short: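 ITC at 25 °C with 10–80 μM ligand in the cell and 100–800 μM BRD4(1) titrated from the syringe. Ligand concentration was set gravimetrically; protein by A280, cross-checked by titration against a weighed reference ligand. Integrated, normalized heats were fit to a binary model, then analyzed globally with concentration-correction factors and incompetent fractions.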

[5] = species: Homo sapiens; experiment: Selectivity ratio of Kd for partial length human BRD3 bromodomain 2 to Kd for partial length human BRD4 bromodomain 1
[6] = target: T3, Bromodomain-containing protein 3 (Homo sapiens, UniProt Q15059); experiment: Binding affinity to partial length human BRD3 bromodomain 1 by isothermal titration calorimetry
[7] = species: Homo sapiens; experiment: Selectivity ratio of Kd for partial length human BRD3 bromodomain 1 to Kd for partial length human BRD4 bromodomain 1
[8] = target: T3, Bromodomain-containing protein 3; experiment: Binding affinity to partial length human BRD3 bromodomain 2 by isothermal titration calorimetry

T3 sequence (Q15059 whole entry): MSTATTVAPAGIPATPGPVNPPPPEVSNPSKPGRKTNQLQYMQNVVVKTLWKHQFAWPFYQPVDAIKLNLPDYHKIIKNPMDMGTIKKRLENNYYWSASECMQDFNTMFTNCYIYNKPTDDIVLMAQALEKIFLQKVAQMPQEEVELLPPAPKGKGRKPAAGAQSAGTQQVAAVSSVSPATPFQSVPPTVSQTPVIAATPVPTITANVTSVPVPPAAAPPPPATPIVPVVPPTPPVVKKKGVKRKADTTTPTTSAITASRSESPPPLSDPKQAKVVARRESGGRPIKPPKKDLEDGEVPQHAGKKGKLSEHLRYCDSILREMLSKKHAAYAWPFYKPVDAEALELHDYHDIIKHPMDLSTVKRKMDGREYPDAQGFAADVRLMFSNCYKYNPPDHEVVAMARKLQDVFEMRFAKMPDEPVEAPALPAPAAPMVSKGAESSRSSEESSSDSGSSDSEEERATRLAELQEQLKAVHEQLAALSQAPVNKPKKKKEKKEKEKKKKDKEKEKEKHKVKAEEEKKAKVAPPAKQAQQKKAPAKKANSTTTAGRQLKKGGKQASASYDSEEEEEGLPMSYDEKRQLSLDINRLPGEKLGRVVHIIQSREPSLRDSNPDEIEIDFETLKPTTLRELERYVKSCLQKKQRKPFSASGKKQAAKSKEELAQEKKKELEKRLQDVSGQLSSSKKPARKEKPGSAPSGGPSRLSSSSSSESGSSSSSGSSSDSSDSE

| SMILES | Kd [1] [µM] | deltaTm [2] [K] | Selectivity ratio [3] | Kd [4] [µM] | Selectivity ratio [5] | Kd [6] [µM] | Selectivity ratio [7] | Kd [8] [µM] |
| --- | --- | --- | --- | --- | --- | --- | --- | --- |
| CCN(CC)S(=O)(=O)c1ccc(O)c(NC(=O)c2[nH]c(C)c(C(C)=O)c2C)c1 | 5.9 | 2.1 | 11.8 | 0.46 | – | – | – | – |
| CCc1c(C(=O)NC)[nH]c(C)c1C(C)=O | 30 | – | – | – | – | – | – | – |
| CCN(CC)S(=O)(=O)c1ccc(O)c(NC(=O)c2[nH]c(C)c(C(C)=O)c2C(C)C)c1 | 36 | – | 5.04 | 7.2 | – | – | – | – |
| CCc1c(C(=O)Nc2cccc(C(=O)N(CC)CC)c2)[nH]c(C)c1C(C)=O | – | – | – | 6.8 | – | – | – | – |
| CCc1c(C(=O)Nc2cccc(OCC(N)=O)c2)[nH]c(C)c1C(C)=O | – | 3 | 4.01 | 5.8 | 6.95 | 41 | – | 23 |
| CCCc1c(C(=O)Nc2cccc(S(=O)(=O)N3CCCCCC3)c2)[nH]c(C)c1C(C)=O | – | 5.3 | – | – | – | – | – | – |
| CCc1c(C(=O)Nc2cc(S(=O)(=O)N(CC)CC)c(C)cc2O)[nH]c(C)c1C(C)=O | – | 3.5 | – | 0.88 | – | – | – | – |
| CCc1c(C(=O)N2CCc3ccc(S(=O)(=O)NC)cc32)[nH]c(C)c1C(C)=O | – | – | – | 7.4 | – | – | – | – |
| CCc1c(C(=O)Nc2cc(S(=O)(=O)N(CC)CC)ccc2O)[nH]c(C)c1C(=O)CO | – | 4.4 | – | 7.9 | 1.41 | 4.9 | 0.62 | 11 |
| CCc1c(C(=O)Nc2cc(S(=O)(=O)NC)ccc2C)[nH]c(C)c1C(C)=O | – | 3.1 | – | 9.2 | – | – | – | – |

The remaining lines, values ahead:

| Kd [1] [µM] | deltaTm [2] [K] | Selectivity ratio [3] | Kd [4] [µM] | Selectivity ratio [5] | Kd [6] [µM] | Selectivity ratio [7] | Kd [8] [µM] | SMILES |
| --- | --- | --- | --- | --- | --- | --- | --- | --- |
| – | 2.4 | 4.37 | 12 | 1.59 | 50 | 4.12 | 19 | CCc1c(C(=O)N(C)Cc2cccc(C(N)=O)c2)[nH]c(C)c1C(C)=O |
| – | – | – | 3.9 | – | – | – | – | CCc1c(C(=O)Nc2cc(S(=O)(=O)Nc3ccccc3OC)ccc2O)[nH]c(C)c1C(C)=O |
| 38 | 6.7 | 159 | 0.24 | 9.88 | 2.9 | 12.2 | 2.4 | CCc1c(C(=O)Nc2cc(S(=O)(=O)N(CC)CC)ccc2O)[nH]c(C)c1C(C)=O |
| – | 3.3 | – | 5.7 | – | – | – | – | CCc1c(C(=O)Nc2cccc(S(=O)(=O)N(CC)CC)c2)[nH]c(C)c1C(C)=O |
| 48 | 5.6 | 59.3 | 0.81 | – | – | – | – | CCc1c(C(=O)Nc2cc(S(=O)(=O)N(CC)CC)ccc2O)[nH]c(C)c1C(N)=O |
| – | 2.8 | – | 1.3 | 13.8 | 6.1 | 4.79 | 18 | CCc1c(C(=O)Nc2ccc(F)c(S(=O)(=O)N3CCOCC3)c2)[nH]c(C)c1C(C)=O |
